Laboratory results: ChEMBL document CHEMBL3853294, “Design, synthesis and biological evaluation of novel HSP70 inhibitors: N, N'-disubstituted thiourea derivatives” (Eur J Med Chem, 2016)

Tests used:
Homo sapiens [1] = organism: Homo sapiens; assay: Inhibition of HSP70 in human BT/LapR1.0 cells assessed as potentiation of 1 uM of lapatinib-induced growth inhibition at 10 uM after 72 hrs by cell titer-glo based luminescence assay
Method in brief: (§1)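 Cells were trypsinised and seeded at 5000 cells/well, then cultured 24 h at 37 °C. Compound was added at 10 µM, alone or with 1 µM lapatinib, and incubated 72 h at 37 °C. CellTiter-Glo reagent was added at a volume equal to the medium, followed by 3 min shaking and 10 min at room temperature. Luminescence (ATP) was read and normalised to the blank control group.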

[2] = Growth inhibition of human BT474 cells at 10 uM after 72 hrs by cell titer-glo based luminescence assay; set-up: species or system BT-474; settings: read-out: GI; method in brief: as §1
[3] = biological target: Chaperone protein DnaK (Escherichia coli) (UniProt P0A6Y8); assay: Inhibition of Escherichia coli DnaK ATPase activity at 200 uM incubated on shaker for 10 mins followed by 30 mins incubation by malachite green reagent based colorimetric assay
Homo sapiens [4] = organism: Homo sapiens; assay: Inhibition of HSP70 in human BT/LapR1.0 cells assessed as potentiation of 1 uM of lapatinib-induced growth inhibition after 72 hrs by measuring coefficient of drug interaction by cell titer-glo based luminescence assay
[5] = Growth inhibition of human BT/LapR1.0 cells at 10 uM after 72 hrs by cell titer-glo based luminescence assay; settings: read-out: GI; method in brief: as §1
BT-474 [6] = assay: Potentiation of lapatinib-induced growth inhibition of human BT474 cells assessed as coefficient of drug interaction after 72 hrs by cell titer-glo based luminescence assay; assay type: functional
BT-474 [7] = assay: Potentiation of lapatinib-induced growth inhibition of human BT474 cells at 10 uM after 72 hrs by cell titer-glo based luminescence assay; assay type: functional; settings: BT-474, 72 h, read-out: GI; method in brief: as §1

Row | inhibition [3] [%] | Structure (SMILES) | growth inhibition (GI) (Homo sapiens [1]) [%] | inhibition at 72 h, 10 µM [2] [%] | Activity (Homo sapiens [4]) | inhibition at 72 h, 10 µM [5] [%] | Activity (BT-474 [6]) | inhibition of growth at 10 µM (BT-474 [7]) [%]
1 | 50.4 | COc1cc(/C=C/C(=O)NC(CC(C)C)NC(=S)Nc2ccccc2)cc(OC)c1OC (configuration not stated) | 42.2 | 7.3 | < 1 | 9.4 | <1 | 76.6
2 | 38.5 | COc1cc(/C=C/C(=O)NC(CC(C)C)NC(=S)Nc2cccnc2)cc(OC)c1OC (configuration not stated) | 54.2 | 9.2 | < 1 | 10.5 | <1 | 79.1
3 | < 20 | CC(C)(C)CC(NC(=O)/C=C/c1ccccc1)NC(=S)Nc1ccccc1 (configuration not stated) | 53 | 11.3 | < 1 | 34.6 | 0.79 | 84.9
4 | < 20 | CC(C)(C)C(NC(=O)/C=C/c1ccccc1)NC(=S)Nc1ccccc1 (configuration not stated) | 33 | 9.6 | < 1 | 11.4 | 0.85 | 83.5
5 | < 20 | COc1ccc(NC(=S)NC(NC(=O)/C=C/c2cc(OC)c(OC)c(OC)c2)C(C)C)cc1 (configuration not stated) | 23.4 | 11.5 | < 1 | 15.4 | <1 | 78.5
6 | 46.2 | COc1cc(/C=C/C(=O)NC(CC(C)C)NC(=S)NC2CCCCC2)cc(OC)c1OC (configuration not stated) | 48.1 | 16.5 | < 1 | 38.8 | 0.73 | 83.4
7 | < 20 | CC(C)(C)C(NC(=O)/C=C/c1ccccc1)NC(=S)NC1CCCCC1 (configuration not stated) | 47.2 | 13 | < 1 | 34.3 | 0.77 | 85.2
8 | < 20 | COc1cc(/C=C/C(=O)NC(NC(=S)Nc2ccccn2)C2CC2)cc(OC)c1OC (configuration not stated) | 59.6 | 20.1 | < 1 | 17.4 | <1 | 87.8
9 | < 20 | CC(C)CC(NC(=O)/C=C/c1ccccc1)NC(=S)Nc1ccccc1 (configuration not stated) | 36.9 | 17.7 | < 1 | 13.6 | 0.86 | 85
10 | < 20 | COc1cc(/C=C/C(=O)NC(NC(=S)Nc2cccnc2)C(C)(C)C)cc(OC)c1OC (configuration not stated) | 56 | 10.3 | < 1 | 16 | <1 | 84.7
11 | < 20 | CNC(=S)NC(CC(C)C)NC(=O)/C=C/c1cc(OC)c(OC)c(OC)c1 (configuration not stated) | 30.9 | 10.5 | < 1 | 13 | <1 | 79.8
12 | 35.8 | COc1cc(/C=C/C(=O)NC(NC(=S)NC2CCCCC2)C(C)(C)C)cc(OC)c1OC (configuration not stated) | 57.8 | 13.5 | 0.86 | 39.8 | 0.56 | 87.3
13 | < 20 | COc1cc(/C=C/C(=O)NC(NC(=S)NC2CCCCC2)C(C)C)cc(OC)c1OC (configuration not stated) | 45.7 | 15.3 | 0.8 | 22.6 | 0.82 | 82.2
14 | < 20 | O=C(/C=C/c1ccccc1)NC(NC(=S)Nc1ccccn1)C1CC1 (configuration not stated) | 25.2 | 2.4 | < 1 | 6 | <1 | 78.8
15 | < 20 | COc1cc(/C=C/C(=O)NC(NC(=O)Nc2ccccn2)C(C)C)cc(OC)c1OC (configuration not stated) | 57.6 | 12.4 | < 1 | 18.2 | <1 | 86.2
16 | < 20 | COc1cc(/C=C/C(=O)NC(CC(C)C)NC(=S)Nc2ccccn2)cc(OC)c1OC (configuration not stated) | 61 | 24.9 | < 1 | 38.7 | <1 | 87.8
